Source: PubChem BioAssay (Johns Hopkins Ion Channel Center)
RGS4 pot: potentiators or activators of RGS4 | B-score at 10 µM | HEK293 M3R/inducible RGS4, carbachol calcium flux Fluo4; hits give low values | 310,000 tested, 0.92% active | AID 463111;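 active = B-score of the integrated calcium signal more than 4 SD below the library mean, with starting fluorescence not abnormally high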;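 also: negative B-score means reduced calcium response which marks RGS4 activation or potentiation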
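Assay system: Inducible-RGS4 HEK293 cells carrying M3 receptor | Schedule: Compound preincubation 20 min at room temperature before agonist | Signal: Kinetic calcium fluorescence imaging with Fluo4-AM dye, 2 µM | Read-out basis: B score from integrated fluorescence ratio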
MrgX1 agonist: human MrgX1 receptor agonism, primary screen. B-score at 10 µM. 310,000 tested, 0.44% active. Q96LB2. MrgX1-HEK293 cells, Fluo-4 calcium fluorescence, agonist mode; hits give high values. AID 588627;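 active = calcium response B-score plate-corrected fluorescence ratio at least 3 library SD, with starting fluorescence B-score inside 5 SD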
Target sequence (Q96LB2 whole entry, looked up): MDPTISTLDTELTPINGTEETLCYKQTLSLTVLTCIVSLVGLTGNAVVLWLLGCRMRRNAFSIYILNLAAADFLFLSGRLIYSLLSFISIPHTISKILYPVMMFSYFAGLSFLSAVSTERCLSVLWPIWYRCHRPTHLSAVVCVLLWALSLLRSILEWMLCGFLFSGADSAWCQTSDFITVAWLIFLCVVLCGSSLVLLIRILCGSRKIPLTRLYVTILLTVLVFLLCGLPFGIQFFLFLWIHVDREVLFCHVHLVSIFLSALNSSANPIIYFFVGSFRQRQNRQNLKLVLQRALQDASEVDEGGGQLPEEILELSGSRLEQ
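Material – MrgX1-expressing HEK293 cells · Input – 15,000 cells seeded per well · Dosing – compound as first of three additions · Times – overnight seeding, then 1 h dark dye loading · Measured by – kinetic Fluo-4 NW fluorescence of intracellular calcium · Read-out – B-scored fluorescence response ratio · Benchmarks – positive and negative control wells on each plate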
RGS4 inh: inhibitors of human RGS4; 310,000 tested, 0.45% active; HEK293 M3R/RGS4 inducible, Fluo-4 calcium flux; hits give high values; triggered by carbachol at its EC20; B-score at 10 µM; AID 463165;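 active = B-score, a plate-corrected calcium signal, over three deviations above library mean, with baseline fluorescence within five deviations of library mean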;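 also: RGS4 expression induced by doxycycline in cells with stable M3 receptor; B-score is computed from the integrated fluorescence ratio over baseline after carbachol; higher B-score means a larger calcium signal and so more RGS4 inhibition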
Target sequence (P49798 whole entry, looked up): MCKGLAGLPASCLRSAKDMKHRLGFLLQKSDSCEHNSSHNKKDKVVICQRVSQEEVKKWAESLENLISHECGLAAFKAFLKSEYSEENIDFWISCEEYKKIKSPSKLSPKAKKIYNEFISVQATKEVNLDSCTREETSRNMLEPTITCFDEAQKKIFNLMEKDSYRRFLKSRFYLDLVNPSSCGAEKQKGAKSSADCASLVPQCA
MrgX1 antagonist: blocks BAM8-22 activation of human MrgX1 receptor; MRGX1-HEK293 calcium flux, Fluo-4, BAM8-22 antagonism; hits give low values; B-score at 10 µM; Q96LB2; AID 588676; 310,000 tested, 1.3% active;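 active = calcium-response B-score plate-corrected more than 3 library SD below zero, starting fluorescence within 5 deviations, no agonist response on first addition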;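 also: peak minus trough fluorescence over baseline after final BAM8-22 challenge near maximal dose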
MrgX1 allo act: human MrgX1 positive allosteric modulation, primary screen; Q96LB2; AID 588675; 310,000 tested, 0.63% active; MrgX1-HEK293, Fluo-4 calcium flux, FDSS; hits give high values; B-score at 10 µM;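 active = plate-corrected calcium response at least 3 library SD above typical, normal starting fluorescence, not activating the receptor alone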;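 also: compound read alongside a low EC10 to EC30 dose of BAM8-22 agonist; peak minus trough fluorescence over baseline measured at the second addition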
* = called active by the depositor. An excerpt weighted towards active compounds, which were near 3.5% of everything screened.

`Cc1cccc(/C=C/C(=O)c2ccc(NC3=NCCCS3)cc2)c1` gave RGS4 pot inactive, MrgX1 agonist inactive, RGS4 inh inactive, MrgX1 antagonist inactive and MrgX1 allo act inactive.
For Cc1c(C(=O)NCCC2=CCCCC2)sc2ncnc(N3CCCCC3C)c12 (stereo not drawn) the results were RGS4 pot inactive, MrgX1 agonist inactive, RGS4 inh inactive, MrgX1 antagonist inactive and MrgX1 allo act inactive.
COc1cc(Cl)cc2c1Sc1ccccc1/C2=C/CCN(C)C was read as RGS4 pot -7.08*, MrgX1 agonist inactive, RGS4 inh inactive, MrgX1 antagonist inactive and MrgX1 allo act inactive.
`Cc1ncc(CO)c2c1Oc1nc(-c3ccccc3)nc(SCC(=O)N(C)c3ccccc3)c1C2` gave RGS4 pot -8.12*, MrgX1 agonist inactive, RGS4 inh inactive, MrgX1 antagonist inactive and MrgX1 allo act 10.1*.
COc1ccc(Cl)cc1NC(=O)CN(C)C(=O)c1ccc(N2CCCCCC2)c([N+](=O)[O-])c1 was read as RGS4 pot inactive, MrgX1 agonist inactive, RGS4 inh inactive, MrgX1 antagonist -6.58* and MrgX1 allo act inactive.
COc1ccc(NC2CCCN(C(=O)CN3C(=O)c4ccccc4C3=O)C2)cc1OC (stereo not drawn) was read as RGS4 pot inactive, MrgX1 agonist inactive, RGS4 inh inactive, MrgX1 antagonist inactive and MrgX1 allo act inactive.
For Oc1c(Br)cc(Cl)cc1C=Nc1ccccc1Br the results were RGS4 pot inactive, MrgX1 agonist inactive, RGS4 inh inactive, MrgX1 antagonist inactive and MrgX1 allo act inactive.
Screening COc1ccc2[nH]c3c(NCCCOC(C)C)ncnc3c2c1 returned RGS4 pot -7.42*, MrgX1 agonist inactive, RGS4 inh inactive, MrgX1 antagonist inactive and MrgX1 allo act inactive.
Cn1c(=O)c2c(ncn2CCOc2ccc(Br)cc2)n(C)c1=O was read as RGS4 pot inactive, MrgX1 agonist inactive, RGS4 inh inactive, MrgX1 antagonist inactive and MrgX1 allo act inactive.
For CC(C)c1ccc2nc3sc(C(=O)N4CCc5ccccc5C4)c(N)c3cc2c1 the results were RGS4 pot inactive, MrgX1 agonist inactive, RGS4 inh inactive, MrgX1 antagonist -5.85* and MrgX1 allo act inactive.
Screening COC(=O)c1cc(NS(=O)(=O)c2ccc(Cl)c(N3C(=O)c4ccc(C(=O)O)cc4C3=O)c2)cc(C(=O)OC)c1 returned RGS4 pot inactive, MrgX1 agonist inactive, RGS4 inh inactive, MrgX1 antagonist inactive and MrgX1 allo act 9.93*.
`CCCN1C[C@H](CSC)C[C@@H]2c3cccc4[nH]cc(c34)C[C@H]21` gave RGS4 pot inactive, MrgX1 agonist inactive, RGS4 inh inactive, MrgX1 antagonist inactive and MrgX1 allo act inactive.
O=C1CCCc2oc3c(cc(NS(=O)(=O)c4ccc5c6c(cccc46)C(=O)N5)c4ccccc43)c21 was read as RGS4 pot inactive, MrgX1 agonist inactive, RGS4 inh inactive, MrgX1 antagonist inactive and MrgX1 allo act 7*.
Screening COc1ccccc1NS(=O)(=O)c1ccc(O)c(C(=O)OCc2cccc([N+](=O)[O-])c2)c1 returned RGS4 pot inactive, MrgX1 agonist inactive, RGS4 inh inactive, MrgX1 antagonist -6.52* and MrgX1 allo act inactive.
`COc1ccccc1C1CC(c2ccco2)=NN1S(C)(=O)=O` (stereo not drawn) gave RGS4 pot inactive, MrgX1 agonist inactive, RGS4 inh inactive, MrgX1 antagonist inactive and MrgX1 allo act inactive.
For Cc1cccc(N2CCN(S(=O)(=O)c3c(C)noc3/C=C/N(C)C)CC2)c1C the results were RGS4 pot inactive, MrgX1 agonist inactive, RGS4 inh inactive, MrgX1 antagonist inactive and MrgX1 allo act inactive.
`Cc1ccc(C(C)C)c(OCCNC(=O)c2cncc(Br)c2)c1` gave RGS4 pot inactive, MrgX1 agonist inactive, RGS4 inh inactive, MrgX1 antagonist inactive and MrgX1 allo act inactive.
For O=C(NC(=S)NCCC1=CCCCC1)c1ccccc1Br the results were RGS4 pot -7.29*, MrgX1 agonist inactive, RGS4 inh inactive, MrgX1 antagonist inactive and MrgX1 allo act inactive.
Cc1ccsc1/C=c1\sc2ncnn2c1=O was read as RGS4 pot inactive, MrgX1 agonist inactive, RGS4 inh inactive, MrgX1 antagonist inactive and MrgX1 allo act 6.58*.
Cc1nn(-c2ccccc2)c(Cl)c1C(=O)N1CCN(c2ncnc3c2cnn3-c2ccccc2)CC1 was read as RGS4 pot inactive, MrgX1 agonist inactive, RGS4 inh inactive, MrgX1 antagonist -7.65* and MrgX1 allo act inactive.
For CCCCCCn1nc(C(=O)OCC(=O)c2c(N)n(C)c(=O)n(C)c2=O)c2ccccc2c1=O the results were RGS4 pot -8.72*, MrgX1 agonist inactive, RGS4 inh inactive, MrgX1 antagonist inactive and MrgX1 allo act inactive.
CC(C)N(Cc1ccccc1)C(=O)CCS(=O)(=O)c1ccc2c(c1)oc(=O)n2C was read as RGS4 pot inactive, MrgX1 agonist inactive, RGS4 inh inactive, MrgX1 antagonist inactive and MrgX1 allo act inactive.
For Cc1ccc(F)cc1NC(=O)CSc1nnc(CNC(=O)c2ccco2)n1C the results were RGS4 pot inactive, MrgX1 agonist inactive, RGS4 inh inactive, MrgX1 antagonist inactive and MrgX1 allo act inactive.
`COc1ccc(C(=O)OCCc2sc[n+](CC(=O)c3ccccc3)c2C)cc1` gave RGS4 pot -10.8*, MrgX1 agonist inactive, RGS4 inh inactive, MrgX1 antagonist inactive and MrgX1 allo act inactive.
Screening COc1nc(N/N=C/c2ccccc2F)nc(N2CCCCC2)n1 returned RGS4 pot inactive, MrgX1 agonist inactive, RGS4 inh inactive, MrgX1 antagonist inactive and MrgX1 allo act inactive.
Screening O=C(OCC(=O)N1CCN(c2ccccc2)CC1)c1ncc(Cl)c(Cl)c1Cl returned RGS4 pot inactive, MrgX1 agonist inactive, RGS4 inh inactive, MrgX1 antagonist inactive and MrgX1 allo act inactive.
NC(=O)c1ccc(N2CCNC(=O)C2)c([N+](=O)[O-])c1 was read as RGS4 pot inactive, MrgX1 agonist inactive, RGS4 inh inactive, MrgX1 antagonist inactive and MrgX1 allo act inactive.
Screening O=C(Cc1ccccc1)Nc1cccc(-c2nnc(-c3ccco3)o2)c1 returned RGS4 pot inactive, MrgX1 agonist inactive, RGS4 inh inactive, MrgX1 antagonist inactive and MrgX1 allo act inactive.
For c1ccc(CN2CN=C(Nc3nc4ccccc4s3)NC2)cc1 the results were RGS4 pot inactive, MrgX1 agonist inactive, RGS4 inh inactive, MrgX1 antagonist inactive and MrgX1 allo act inactive.
Screening O=C1NC2(CCCc3ccccc32)C(=O)N1CCOc1ccc(Br)cc1 (stereo not drawn) returned RGS4 pot inactive, MrgX1 agonist inactive, RGS4 inh inactive, MrgX1 antagonist inactive and MrgX1 allo act inactive.
`Cc1oc2cc(Br)c(O)c(Br)c2c1-c1ccccc1` gave RGS4 pot inactive, MrgX1 agonist inactive, RGS4 inh inactive, MrgX1 antagonist inactive and MrgX1 allo act 14.7*.
